Laboratory results as given in PMC11542020 (Blood Cancer Journal, 2024).
Read-outs that look alike come from different tables or passages of the source.

Legend:
T-ALL PDX (ALL-31) [1] = conditions: OBI-3424 2.5 mg/kg, PR-104 200 mg/kg; cited from earlier work
T-ALL PDX (ALL-8) [2] = conditions: OBI-3424 2.5 mg/kg, PR-104 200 mg/kg; cited from earlier work
T-ALL PDX (ALL-8) [3] = assay: In vivo relapsed/refractory therapy comparison; parameters: species or system human
ALL-11/AKR1C3 [4] = assay: Ex vivo cytotoxicity assay on ALL-11 PDX overexpressing AKR1C3; type: cell-based; conditions: Homo sapiens, 48 h
Method in brief: (§1)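 Patient-derived xenograft leukemia cells were cultured ex vivo in AIM V medium at a density optimized for each xenograft (1–5 × 10⁶ cells per mL). ALL-11 cells were lentivirally transduced with AKR1C3 or with empty vector. Viability was read by resazurin or CellTiter-Glo. IC₅₀ was interpolated from nonlinear regression curves, with three biological experiments.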

[5] = Preliminary tolerability studies in cynomolgus monkeys; type: in vivo, cynomolgus monkey
T-ALL PDX (ALL-8) [6] = assay: In vivo consolidation therapy comparison, ALL-8 in NSG mice; parameters: species or system human
Method in brief: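 ALL-8-engrafted mice received test compound 5 mg/kg IP on Days 0 and 7, alone or with Ara-C and 6-mercaptopurine (each 12.5 mg/kg IP, Days 0–4 and 7–11). Comparators were cyclophosphamide (75 mg/kg IP, Days 0 and 7) and vehicle. Human CD45⁺ in PB was tracked over time. At Day 28, or at event for vehicle, PB, BM and spleen were assessed as % huCD45⁺ of mouse CD45⁺ (3 mice).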

[7] = ACHM-025 pharmacokinetic analysis of murine brain; type: in vivo; conditions: female, NSG, mouse, intraperitoneal, 25 mg/kg
Plasma protein binding [8] = type: in vitro ADME; conditions: mouse
[9] = ACHM-025 tolerability in naïve immunodeficient mice; type: in vivo, mouse; conditions: 25 mg/kg via IP weekly ×3
ALL-11/EV [10] = assay: In vivo efficacy against ALL-11/EV in mice; parameters: species or system human; conditions: 25 mg/kg IP Days 0, 7, 14
Method in brief: (§2)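 Mice engrafted with the patient-derived xenograft were dosed IP and their peripheral blood % human CD45⁺ was monitored. An event was defined as huCD45⁺ >25% in PB. Event-free survival of treated and vehicle cohorts was compared as T-C and T/C. Studies used either n = 6 mice per treatment or single-mouse testing (n = 1).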

ALL-11/AKR1C3 [11] = assay: In vivo efficacy against ALL-11/AKR1C3 in mice; parameters: species or system human; conditions: 25 mg/kg IP Days 0, 7, 14
Method in brief: as §2

Plasma protein binding [12] = type: in vitro ADME; conditions: human
T-ALL PDX (ALL-8) [13] = assay: In vivo dose response study, conventional, T-ALL PDX ALL-8 in NSG mice; parameters: species or system human
[14] = ACHM-025 pharmacokinetic analysis of murine plasma; type: in vivo; conditions: female, NSG, mouse, ip, 25 mg/kg, across the dose levels 5, 10, 25 mg/kg IP
T-ALL PDXs = assay: Ex vivo cytotoxicity assay; type: cell-based, human
Method in brief: as §1

B-ALL PDXs = assay: Ex vivo cytotoxicity assay; type: cell-based, human
Method in brief: as §1

ALL-11/EV [15] = assay: Ex vivo cytotoxicity assay on ALL-11 PDX empty vector; type: cell-based; conditions: Homo sapiens, 48 h
Method in brief: as §1

T-ALL PDX (ALL-8) [16] = assay: Histopathologic analysis of mouse skull and brain to assess tumor burden; type: in vivo, human; conditions: 10 mg/kg IP Days 0, 7, 14
25 T-ALL PDXs = assay: In vivo single mouse trial; parameters: species or system human; conditions: 25 mg/kg IP Days 0, 7, 14
T-ALL PDX (ALL-31) [17] = assay: In vivo efficacy, conventional study, T-ALL PDX ALL-31 in NSG mice; parameters: species or system human; conditions: 25 mg/kg IP Days 0, 7, 14
T-ALL PDX (ALL-8) [18] = assay: Minimal residual disease; type: in vivo, human; conditions: not within the quantitative range of the assay
[19] = ACHM-025 10 mg/kg IP Days 0, 7, 14, nelarabine 125 mg/kg IP Days 0–4, 14–18, alone or combined

## CS(=O)(=O)OCCN(CCBr)c1c(C(=O)NCCOP(=O)(O)O)cc([N+](=O)[O-])cc1[N+](=O)[O-] [PR-104]
T-ALL PDX (ALL-31) [1]
  delay of leukemia progression: 44.4 days
T-ALL PDX (ALL-8) [2]
  delay of leukemia progression: 54.3 days

## COc1nc(N)nc2c1ncn2[C@@H]1O[C@H](CO)[C@@H](O)[C@@H]1O [Nelarabine, nelarabine, reference compound]
T-ALL PDX (ALL-8) [3]; [19]
  EFS (median event free survival): 28.4 days
  T-C: 19.1 days
  T/C: 3.1 days
T-ALL PDX (ALL-8) [3]; nelarabine 125 mg/kg IP Days 0–4, 14–18
  human leukemia levels in the PB, BM or spleen at Day 28: did not significantly decrease

## CN1CCN(S(=O)(=O)c2cc([N+](=O)[O-])ccc2N(CCOS(C)(=O)=O)CCOS(C)(=O)=O)CC1 [ACHM-025, ((2-((4-methylpiperazin-1-yl)sulfonyl)-4-nitrophenyl)azanediyl)bis(ethane-2,1-diyl) dimethanesulfonate]
ALL-11/AKR1C3 [4]
  IC50: 13.1 nM
[5]; 0.6 mg/kg
  single dose-limiting toxicity: neutropenia
[5]; 2.0 mg/kg, the highest dose tested
  all other hematological, clinical chemistry, urinalysis and histopathology parameters: within normal range
[5]; preliminary studies
  well tolerated doses: ≤ 0.5 mg/kg
T-ALL PDX (ALL-8) [6]; ACHM-025 5 mg/kg IP Days 0, 7
  human leukemia levels in the PB, BM and spleen at Day 28: undetectable levels
T-ALL PDX (ALL-8) [6]; ACHM-025 5 mg/kg IP Days 0, 7, for six consecutive weeks
  human leukemia cells in the murine PB: < 1%
T-ALL PDX (ALL-8) [3]
  human leukemia cells in the BM at Day 28 by flow cytometry: no detectable human leukemia cells
T-ALL PDX (ALL-8) [3]; [19]
  EFS (median event free survival): 207 days
  ORM: MCRs
  T-C: 198 days
  T/C: 22.5 days
[7]
  concentration at 0.25 h: 140 nM
Plasma protein binding [8]
  fraction unbound at 5 µmol/L: 0.569
[9]
  Tolerability: well tolerated
ALL-11/EV [10]
  Treated EFS: 49.1 days
ALL-11/AKR1C3 [11]
  Treated EFS: 104 days
Plasma protein binding [12]
  fraction unbound at 5 µmol/L: 0.646
T-ALL PDX (ALL-8) [13]; 10 mg/kg IP Days 0, 7, 14
  ORM: MCRs
T-ALL PDX (ALL-8) [13]; 15 mg/kg IP Days 0, 7, 14
  ORM: MCRs
T-ALL PDX (ALL-8) [13]; 25 mg/kg IP Days 0, 7, 14
  ORM: MCRs
  mice with no detectable human leukemia cells in the PB at 250 days after the last treatment: 5 out of 6
T-ALL PDX (ALL-8) [13]; any of the three doses (10, 15 or 25 mg/kg)
  human leukemia cells in the PB, BM, spleen, kidney or liver at Day 28: no detectable human leukemia cells
[14]; Cmax
  Cmax: 1600 to 9300 nM
[14]; total plasma exposure (AUC0-inf)
  AUC(0-inf): 0.5 to 3.3 µM·h
T-ALL PDXs; Homo sapiens, 48 h, read-out: Median IC50, median of 6 T-ALL PDXs, 48 h
  IC50: 29 nM
B-ALL PDXs; Homo sapiens, 48 h, read-out: Median IC50, median of 6 B-ALL PDXs, 48 h
  IC50: 840 nM
ALL-11/EV [15]
  IC50: 1260 nM
T-ALL PDX (ALL-8) [16]
  leukemic infiltration of the calvarial bone marrow at Day 28 (H&E, TdT): no observable leukemic infiltration
25 T-ALL PDXs
  PDXs that did not reach event during the 250 day monitoring period following the final treatment: 7/25
T-ALL PDX (ALL-31) [17]
  Median EFS: > 332 days
  human leukemia cells in the murine peripheral blood (PB): < 1%
  mice that did not relapse over the >300-day observation period following the last treatment: 3 out of 5
  time for which human leukemia cells in PB <1% was maintained: 10 consecutive weeks
T-ALL PDX (ALL-8) [18]
  MRD in BM samples at Day 28 (PCR-based assay): MRD positive

## CS(=O)(=O)OCCN(CCBr)c1c(C(=O)NCCO)cc([N+](=O)[O-])cc1[N+](=O)[O-] [PR-104A, reference compound]
T-ALL PDXs; read-out: Median IC50, median of T-ALL PDXs
  IC50: 1800 nM
B-ALL PDXs; read-out: Median IC50, median of B-ALL PDXs
  IC50: 26600 nM
